Calls of active or inactive are those of the source. No cut-off for these calls is given here.
Columns and labels:
HT-29 [1] = assay: Induction of HO1 expression in human HT-29 cells at 3.8 uM after 2 hrs by Western blotting method; assay type: functional
Summary of the method: (§1)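 HT29 whole-cell lysates in Hepes/KOH pH 7.5 with EDTA, KCl, NP40, DTT, protease inhibitors; 50 µg protein on 10–15% SDS-PAGE, nitrocellulose, overnight 4°C primary antibody (GCL 1:500, HO-1 1:1000), HRP secondary, chemiluminescence. Bands normalized to GAPDH (1:10 000), DMSO ratio set at 1.00; representative of three independent experiments.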

HT-29 [2] = assay: Induction of NQO1 expression in human HT-29 cells at 3.8 uM after 24 hrs by Western blotting method; assay type: functional
Summary of the method: (§2)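 Whole-cell lysates from treated HT29 cells in pH 7.5 Hepes/KOH buffer with EDTA, KCl, Igepal, DTT and protease inhibitors. 50 µg protein run on 10-15% SDS-PAGE and transferred to nitrocellulose. Probed overnight at 4°C with anti-HO-1 (1:1 000), anti-NQO1 (1:1 000) or anti-GCL (1:500), then HRP secondary for 45 min and chemiluminescence. Bands normalized to GAPDH (1:10 000), with the DMSO ratio set to 1.00. Representative of three experiments.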

HT-29 [3] = assay: Induction of NQO1 expression in human HT-29 cells at 3.8 uM after 2 hrs by Western blotting method; assay type: functional; summary of the method: as §2
HT-29 [4] = assay: Induction of GCL expression in human HT-29 cells at 3.8 uM after 6 hrs by Western blotting method; assay type: functional; summary of the method: as §1
HT-29 [5] = assay: Induction of GCL expression in human HT-29 cells at 3.8 uM after 4 hrs by Western blotting method; assay type: functional; summary of the method: as §1
HT-29 [6] = assay: Induction of GCL expression in human HT-29 cells at 3.8 uM after 24 hrs by Western blotting method; assay type: functional; summary of the method: as §1
HT-29 [7] = assay: Induction of HO1 expression in human HT-29 cells at 3.8 uM after 4 hrs by Western blotting method; assay type: functional; summary of the method: as §1
HT-29 [8] = assay: Induction of NQO1 expression in human HT-29 cells at 3.8 uM after 4 hrs by Western blotting method; assay type: functional; summary of the method: as §2
HT-29 [9] = assay: Induction of HO1 expression in human HT-29 cells at 10 uM after 4 hrs by Western blotting method; assay type: functional; summary of the method: as §1
HT-29 [10] = assay: Induction of NQO1 expression in human HT-29 cells at 10 uM after 2 hrs by Western blotting method; assay type: functional; summary of the method: as §2
HT-29 [11] = assay: Induction of GCL expression in human HT-29 cells at 10 uM after 6 hrs by Western blotting method; assay type: functional; summary of the method: as §1
HT-29 [12] = assay: Induction of HO1 expression in human HT-29 cells at 10 uM after 6 hrs by Western blotting method; assay type: functional; summary of the method: as §1
HT-29 [13] = assay: Induction of GCL expression in human HT-29 cells at 10 uM after 24 hrs by Western blotting method; assay type: functional; summary of the method: as §1
HT-29 [14] = assay: Induction of HO1 expression in human HT-29 cells at 10 uM after 2 hrs by Western blotting method; assay type: functional; summary of the method: as §1
HT-29 [15] = assay: Induction of NQO1 expression in human HT-29 cells at 10 uM after 24 hrs by Western blotting method; assay type: functional; summary of the method: as §2
HT-29 [16] = assay: Induction of GCL expression in human HT-29 cells at 10 uM after 4 hrs by Western blotting method; assay type: functional; summary of the method: as §1
HT-29 [17] = assay: Induction of ROS generation in human HT-29 cells at cytotoxic IC50 level after 30 mins by DCF-DA staining based fluorescence assay; assay type: functional, cell-based
Summary of the method: (§3)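 HT29 cells treated two days after seeding, then loaded with 50 µM DCF-DA for 15 min at 37°C. Cells trypsinized, washed and resuspended in PBS, and 30 000 cells/sample read by flow cytometry (FL-1). Expressed as % of DMSO-treated cells; […] for 1 h served as positive control. Triplicates from three independent experiments.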

HT-29 [18] = assay: Induction of GCL expression in human HT-29 cells at 10 uM after 2 hrs by Western blotting method; assay type: functional; summary of the method: as §1
HT-29 [19] = assay: Induction of HO1 expression in human HT-29 cells at 10 uM after 24 hrs by Western blotting method; assay type: functional; summary of the method: as §1
HT-29 [20] = assay: Induction of NQO1 expression in human HT-29 cells at 10 uM after 6 hrs by Western blotting method; assay type: functional; summary of the method: as §2
HT-29 [21] = assay: Induction of NQO1 expression in human HT-29 cells at 6.4 uM after 6 hrs by Western blotting method; assay type: functional; summary of the method: as §2
HT-29 [22] = assay: Induction of HO1 expression in human HT-29 cells at 6.4 uM after 6 hrs by Western blotting method; assay type: functional; summary of the method: as §1
HT-29 [23] = assay: Induction of NQO1 expression in human HT-29 cells at 6.4 uM after 2 hrs by Western blotting method; assay type: functional; summary of the method: as §2
HT-29 [24] = assay: Induction of GCL expression in human HT-29 cells at 6.4 uM after 4 hrs by Western blotting method; assay type: functional; summary of the method: as §1
HT-29 [25] = assay: Induction of HO1 expression in human HT-29 cells at 6.4 uM after 24 hrs by Western blotting method; assay type: functional; summary of the method: as §1
HT-29 [26] = assay: Induction of HO1 expression in human HT-29 cells at 6.4 uM after 4 hrs by Western blotting method; assay type: functional; summary of the method: as §1
HT-29 [27] = assay: Induction of NQO1 expression in human HT-29 cells at 6.4 uM after 4 hrs by Western blotting method; assay type: functional; summary of the method: as §2
HT-29 [28] = assay: Induction of GCL expression in human HT-29 cells at 1.5 uM after 6 hrs by Western blotting method; assay type: functional; summary of the method: as §1
HT-29 [29] = assay: Induction of NQO1 expression in human HT-29 cells at 1.5 uM after 24 hrs by Western blotting method; assay type: functional; summary of the method: as §2
HT-29 [30] = assay: Induction of NQO1 expression in human HT-29 cells at 1.5 uM after 2 hrs by Western blotting method; assay type: functional; summary of the method: as §2
HT-29 [31] = assay: Induction of HO1 expression in human HT-29 cells at 1.5 uM after 24 hrs by Western blotting method; assay type: functional; summary of the method: as §1
HT-29 [32] = assay: Induction of HO1 expression in human HT-29 cells at 1.5 uM after 2 hrs by Western blotting method; assay type: functional; summary of the method: as §1
HT-29 [33] = assay: Induction of GCL expression in human HT-29 cells at 1.5 uM after 24 hrs by Western blotting method; assay type: functional; summary of the method: as §1
HT-29 [34] = assay: Induction of HO1 expression in human HT-29 cells at 1.5 uM after 4 hrs by Western blotting method; assay type: functional; summary of the method: as §1
HT-29 [35] = assay: Induction of NQO1 expression in human HT-29 cells at 1.5 uM after 4 hrs by Western blotting method; assay type: functional; summary of the method: as §2
HT-29 [36] = assay: Induction of HO1 expression in human HT-29 cells at 1.5 uM after 6 hrs by Western blotting method; assay type: functional; summary of the method: as §1
HT-29 [37] = assay: Induction of ROS generation in human HT-29 cells at 2.5 uM after 3 hrs by DCF-DA staining based fluorescence assay; assay type: functional, cell-based; summary of the method: as §3
HT-29 [38] = assay: Inhibition of cell growth in human HT-29 cells assessed as mitotic index ratio in presence of 1 mM ascorbic acid (reference value: 1.08 +/- 0.04); assay type: functional
HT-29 [39] = assay: Induction of redox status changes in human HT-29 cells assessed as ROS content in presence of 1 mM ascorbic acid by DCF-DA staining based fluorescence assay (reference value: 64.7 +/- 2.6%)
HT-29 [40] = assay: Induction of ROS generation in human HT-29 cells at 2.5 uM after 2 to 6 hrs by DCF-DA staining based fluorescence assay; assay type: functional, cell-based; summary of the method: as §3

Compound: COc1ccc(/C=C2\S/C(=N\c3csc(-c4ccc(Cl)cc4)c3)NC2=O)cc1
- fold change (FC) (HT-29 [1]): 1
- fold change (FC) (HT-29 [2]): 0.88
- fold change (FC) (HT-29 [3]): 1.16
- fold change (FC) (HT-29 [4]): 1.69
- fold change (FC) (HT-29 [5]): 1.49
- fold change (FC) (HT-29 [6]): 1.55
- fold change (FC) (HT-29 [7]): 1
- fold change (FC) (HT-29 [8]): 0.87

Compound: COc1ccc(/C=C2\S/C(=N\c3csc(-c4ccc(Cl)cc4)c3)NC2=O)cc1OC
- fold change (FC) (HT-29 [9]): 1
- fold change (FC) (HT-29 [10]): 1.04
- fold change (FC) (HT-29 [11]): 1.16
- fold change (FC) (HT-29 [12]): 1
- fold change (FC) (HT-29 [13]): 1.11
- fold change (FC) (HT-29 [14]): 1
- fold change (FC) (HT-29 [15]): 0.9
- fold change (FC) (HT-29 [16]): 1.16
- Activity (HT-29 [17]): Active
- fold change (FC) (HT-29 [18]): 0.96
- fold change (FC) (HT-29 [19]): 1
- fold change (FC) (HT-29 [20]): 1.23

Compound: Cc1ccc(/C=C2\S/C(=N\c3csc(-c4ccc(Cl)cc4)c3)NC2=O)cc1
- fold change (FC) (HT-29 [21]): 1.86
- fold change (FC) (HT-29 [22]): 1
- fold change (FC) (HT-29 [23]): 2.23
- fold change (FC) (HT-29 [24]): 2.54
- fold change (FC) (HT-29 [25]): 1
- fold change (FC) (HT-29 [26]): 1
- fold change (FC) (HT-29 [27]): 2.59

Compound: CN(C)c1ccc(/C=C2\S/C(=N\c3csc(-c4ccc(Cl)cc4)c3)NC2=O)cc1
- fold change (FC) (HT-29 [28]): 0.99
- fold change (FC) (HT-29 [29]): 1.07
- fold change (FC) (HT-29 [30]): 1.15
- fold change (FC) (HT-29 [31]): 1
- fold change (FC) (HT-29 [32]): 1
- fold change (FC) (HT-29 [33]): 1.52
- fold change (FC) (HT-29 [34]): 1
- fold change (FC) (HT-29 [35]): 1.06
- fold change (FC) (HT-29 [36]): 1

Compound: CN(C)c1ccc(/C=C2\S/C(=N\c3nc(-c4ccc(Cl)cc4)cs3)NC2=O)cc1
- Activity (HT-29 [37]): Active
- Ratio (HT-29 [38]): 0.09
- Activity (HT-29 [39]): 158.8%

Compound: COc1ccc(/C=C2\S/C(=N\c3nc(-c4ccc(Cl)cc4)cs3)NC2=O)cc1
- Activity (HT-29 [40]): inactive

— ChEMBL document CHEMBL3414496, “Synthesis and biological evaluation of novel 2-heteroarylimino-1,3-thiazolidin-4-ones as potential anti-tumor agents” (Eur J Med Chem, 2015)
